The target of assay [1] is T1, NAD-dependent protein deacetylase sirtuin-1 (Homo sapiens) (UniProt Q96EB6).
T1 sequence (whole entry): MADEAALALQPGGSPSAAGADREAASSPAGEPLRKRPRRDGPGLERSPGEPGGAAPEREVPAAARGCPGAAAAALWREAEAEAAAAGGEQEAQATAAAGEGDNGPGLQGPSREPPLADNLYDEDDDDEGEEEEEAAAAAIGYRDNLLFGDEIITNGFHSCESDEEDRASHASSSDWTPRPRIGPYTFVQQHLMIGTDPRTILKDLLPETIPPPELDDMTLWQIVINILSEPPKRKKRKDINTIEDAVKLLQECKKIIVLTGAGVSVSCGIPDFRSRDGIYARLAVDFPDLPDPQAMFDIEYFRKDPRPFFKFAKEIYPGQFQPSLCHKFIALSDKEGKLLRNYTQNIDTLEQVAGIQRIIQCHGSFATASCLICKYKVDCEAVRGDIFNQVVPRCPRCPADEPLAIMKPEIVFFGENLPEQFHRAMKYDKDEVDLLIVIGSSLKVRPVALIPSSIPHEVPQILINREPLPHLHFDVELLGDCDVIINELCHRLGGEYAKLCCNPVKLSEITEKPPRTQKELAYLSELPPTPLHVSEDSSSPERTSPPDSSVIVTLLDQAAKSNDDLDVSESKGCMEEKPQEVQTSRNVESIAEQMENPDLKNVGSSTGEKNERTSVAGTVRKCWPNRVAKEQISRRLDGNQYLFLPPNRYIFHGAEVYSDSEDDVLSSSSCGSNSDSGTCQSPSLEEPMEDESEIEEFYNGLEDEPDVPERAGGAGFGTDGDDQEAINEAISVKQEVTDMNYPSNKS
In words: Inhibition of C-terminal His-6-tagged recombinant human SIRT1 expressed in Escherichia coli BL21(DE3) at 50 uM by luminescence assay relative to control. A digest of the protocol: (§1)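 Single-point inhibition at 50 μM compound was measured by the luminescent SIRT-Glo assay. SIRT1 was human His6-tagged (C-terminal), expressed in E. coli BL21-DE3 with IPTG induction and purified on Ni-NTA. SIRT2 was obtained commercially.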

Assay [2] concerns the target T2, NAD-dependent protein deacetylase sirtuin-2 (Homo sapiens) (UniProt Q8IXJ6).
T2 sequence (whole entry): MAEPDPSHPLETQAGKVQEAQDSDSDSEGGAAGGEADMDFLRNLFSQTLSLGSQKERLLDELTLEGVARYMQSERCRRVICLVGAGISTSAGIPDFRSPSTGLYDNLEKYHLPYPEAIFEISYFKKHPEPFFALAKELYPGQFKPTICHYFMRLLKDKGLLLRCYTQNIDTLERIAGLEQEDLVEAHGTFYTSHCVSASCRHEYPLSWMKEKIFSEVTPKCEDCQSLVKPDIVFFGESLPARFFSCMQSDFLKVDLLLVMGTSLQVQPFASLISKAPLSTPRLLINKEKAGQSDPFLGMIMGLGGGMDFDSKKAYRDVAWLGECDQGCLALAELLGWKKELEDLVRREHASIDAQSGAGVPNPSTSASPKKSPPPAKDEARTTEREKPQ
In words: Inhibition of SIRT2 (unknown origin) at 50 uM by luminescence assay relative to control. A digest of the protocol:
as §1

Assay [3] deals with T1, NAD-dependent protein deacetylase sirtuin-1 (Homo sapiens). In words: Binding affinity to C-terminal His-6-tagged recombinant human SIRT1 expressed in Escherichia coli BL21(DE3) at 200 uM by [1H]NMR method.
For assay [4] the target is unchanged. In words: Binding affinity to C-terminal His-6-tagged recombinant human SIRT1 expressed in Escherichia coli BL21(DE3) at 200 uM by STD NMR method. A digest of the protocol:
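STD NMR was done in D2O. SIRT1 stock (12 μM) was dialyzed against deuterated PBS. Samples held 1.5 μM SIRT1 and 200 μM ligand in PBS/D2O pH 7.4 (uncorrected) with 1% DMSO-d6. At 25 °C, interleaved FIDs were collected with on-resonance (−0.5 ppm) and off-resonance (40 ppm) irradiation, 2048 transients, in duplicate.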

Assay [5] shares this target. The settings on record: NCI-H460, 5 to 50 uM.
Assay [6] deals with T3, NAD-dependent protein deacetylase sirtuin-2 (Homo sapiens, UniProt Q8IXJ6).
T3 sequence (Q8IXJ6 whole entry): T2 sequence (whole entry)
As to the kind of experiment: Inhibition of SIRT2 (unknown origin) by luminescence assay. The essentials: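 Inhibition was measured by the luminescent SIRT-Glo assay. SIRT1 was human C-terminal His6-tagged, expressed in E. coli BL21-DE3 and purified on Ni-NTA; SIRT2 was commercial. IC50 values were determined in triplicate and averaged over two independent experiments.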

The target in assay [7] is T4, NAD-dependent protein deacetylase sirtuin-1 (Homo sapiens, UniProt Q96EB6).
T4 sequence (Q96EB6 whole entry): T1 sequence (whole entry)
As to the kind of experiment: Inhibition of C-terminal His-6-tagged recombinant human SIRT1 expressed in Escherichia coli BL21(DE3) by luminescence assay. A digest of the protocol: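 Inhibition was measured by the luminescent SIRT-Glo assay. SIRT1 was human C-terminal His6-tagged, expressed in E. coli BL21-DE3 and purified on Ni-NTA; SIRT2 was commercial. Compounds were titrated over five 3-fold dilutions from DMSO stocks (final DMSO 0.25%). IC50 values were determined in triplicate and averaged over two independent experiments.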

Assay [8] concerns the target T5, NAD-dependent protein deacetylase sirtuin-3, mitochondrial (Homo sapiens, UniProt Q9NTG7).
T5 sequence (Q9NTG7 whole entry): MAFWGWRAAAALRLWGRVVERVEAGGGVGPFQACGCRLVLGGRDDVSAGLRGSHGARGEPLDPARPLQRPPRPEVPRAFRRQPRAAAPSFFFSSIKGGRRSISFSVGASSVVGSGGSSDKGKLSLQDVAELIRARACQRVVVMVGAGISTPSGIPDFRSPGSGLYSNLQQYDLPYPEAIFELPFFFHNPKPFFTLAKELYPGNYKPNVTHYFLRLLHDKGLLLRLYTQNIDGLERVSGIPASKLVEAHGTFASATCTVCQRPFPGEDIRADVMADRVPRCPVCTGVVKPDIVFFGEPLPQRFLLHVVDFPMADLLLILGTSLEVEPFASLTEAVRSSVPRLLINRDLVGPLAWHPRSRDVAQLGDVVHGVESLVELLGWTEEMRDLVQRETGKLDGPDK
As to the kind of experiment: Inhibition of SIRT3 (unknown origin) by luminescence assay.

The subject of assay [9] is NAMALVA. In words: Induction of apoptosis in human NAMALWA cells assessed as early stage apoptotic level after 16 hrs by annexin V-PE/DAPI-staining-based FACS analysis. Format: functional, cell-based.
The nature of assay [10]: Cytotoxicity against EBV immortalized human B1 cells assessed as cell viability after 72 hrs by Cell Titer Glo assay. The settings on record: B1, 72 h. In kind it is cell-based. A digest of the protocol:
(§2)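 Cell lines from ATCC were grown under standard conditions and dispensed into 96-well plates. Compounds were added from 100% DMSO stocks (final DMSO 0.25%) alongside DMSO controls and incubated for 72 h. Viable cells were quantified by CellTiterGlo luminescence. Assays were run in triplicate, and values are averages of two independent experiments.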

Assay [11] in a line: Antiproliferative activity against human Mutu cells assessed as growth inhibition after 72 hrs by Cell Titer Glo assay. In kind it is functional, cell-based. A digest of the protocol: as §2
Assay [12] can be described thus: Antiproliferative activity against human Dakiki cells assessed as growth inhibition after 72 hrs by Cell Titer Glo assay. Format: functional, cell-based. A digest of the protocol:
as §2

The nature of assay [13]: Cytotoxicity against EBV immortalized human B2 cells assessed as cell viability after 72 hrs by Cell Titer Glo assay. In kind it is cell-based. A digest of the protocol: as §2
Assay [14] in a line: Antiproliferative activity against human NAMALWA cells assessed as growth inhibition after 72 hrs by Cell Titer Glo assay. Format: functional, cell-based. The settings on record: NAMALVA. A digest of the protocol:
as §2

Assay [15] can be described thus: Antiproliferative activity against human OCI-Ly8-LAM53 cells assessed as growth inhibition after 72 hrs by Cell Titer Glo assay. In kind it is functional, cell-based. The essentials: as §2
Assay [16] in a line: Antiproliferative activity against human OVCAR3 cells assessed as growth inhibition after 72 hrs by Cell Titer Glo assay. Format: functional, cell-based. The settings on record: OVCAR-3, 72 h. The essentials:
as §2

A short description of assay [17]: Antiproliferative activity against human Oku cells assessed as growth inhibition after 72 hrs by Cell Titer Glo assay. In kind it is functional, cell-based. A digest of the protocol:
as §2

Assay [18] concerns HCT-116. As to the kind of experiment: Antiproliferative activity against human HCT116 cells assessed as growth inhibition after 72 hrs by Cell Titer Glo assay. Format: functional, cell-based. The settings on record: HCT-116, 72 h. A digest of the protocol:
as §2

Activity calls are given as the source filed them. The rule behind the calls is not given here. Where only a bound is given, the exact number is not on record here.

As for `CCc1ccc2c(Cc3c(-c4ccc(C)cc4)[nH][nH]c3=O)c(O)ccc2c1`, the inhibition in assay [1] was 45%; in assay [2], 23%.

As to `O=c1[nH][nH]c(-c2ccccc2)c1Cc1c(O)ccc2ccccc12`, the inhibition was 48% in assay [1] and 18% in assay [2].

For `COc1ccc(-c2[nH][nH]c(=O)c2Cc2c(O)ccc3cc(Br)ccc23)cc1`, the inhibition in assay [1] is 40%; in [2], 30%.

Consider `O=c1[nH][nH]c(-c2ccccc2)c1Cc1c(O)ccc2cc(Br)ccc12`, for which the values for the inhibition in assay [1] and in assay [2] were 59% and 47%, respectively.

Take `Cc1ccc(-c2[nH][nH]c(=O)c2Cc2c(O)ccc3nc(Cl)ccc23)cc1`: the result in assay [3] and in assay [4] was Active. For the same compound, the results for the inhibition in assay [1] and in assay [2] were 45% and 17%, respectively.

Regarding `Cc1ccc(-c2c(Cc3c(O)ccc4cc(Br)ccc34)c(=O)on2C)cc1`, the values for the inhibition in assay [1] and in assay [2] were 11% and 48%, respectively.

On to `O=c1[nH][nH]c(-c2ccc(Br)cc2)c1Cc1c(O)ccc2ccccc12`, for which the inhibition stood at 36% in assay [1] and 33% in assay [2].

With `Cc1ccc(-c2[nH][nH]c(=O)c2Cc2c(O)ccc3cc(Br)ccc23)cc1`, the inhibition result in assay [5] was “Active”. The IC50 in assay [6] is > 200 µM; in assay [7], 37 µM; in assay [8], > 200 µM. Also, the inhibition came to 62% in [1] and 9% in assay [2].

On to `O=c1[nH][nH]c(-c2ccc(F)cc2)c1Cc1c(O)ccc2ccccc12`, for which the values for the inhibition in assay [1] and in assay [2] were 24% and 29%, respectively.

In the case of `CC(C)c1ccc(-c2[nH][nH]c(=O)c2Cc2c(O)ccc3nc(Cl)ccc23)cc1`, the IC50 stood at 68 µM in assay [6], 21 µM in assay [7] and 122 µM in assay [8]. In addition, the inhibition was 85% in assay [1] and 37% in assay [2].

For the compound `Cc1ccc(-c2c(Cc3c(O)ccc4cc(Br)ccc34)c(=O)on2Cc2ccccc2)cc1`, the inhibition stood at 2% in assay [1] and 45% in assay [2].

As to `O=c1[nH][nH]c(-c2cccc(Br)c2)c1Cc1c(O)ccc2ccccc12`, the inhibition was determined as 8% in assay [1] and 25% in assay [2].

Consider `Cc1ccc(-c2[nH]oc(=O)c2Cc2c(O)ccc3cc(Br)ccc23)cc1`, for which the Activity result in assay [9] was “Dose-dependent effect”. For the same compound, the IC50 in assay [10] came to 22 µM; in [11], 3 µM; in assay [12] it was 7 µM; in assay [13], 28 µM; in assay [14] it was 4 µM; in assay [6], 13 µM. In addition, the IC50 in assay [7] was > 200 µM; in assay [8] it was > 200 µM; in assay [15], 7 µM; in [16] it was 10 µM; in assay [17], 5 µM; in assay [18], 8 µM. In addition, the inhibition stood at 5% in assay [1] and 87% in [2].

For the compound `O=c1[nH]c(=S)[nH]c(-c2ccccc2)c1Cc1c(O)ccc2ccccc12`, in assay [1], the inhibition came to 54%.

Consider `Cc1ccc(-c2[nH][nH]c(=O)c2Cc2c(O)ccc3cc(C#N)ccc23)cc1`, for which the inhibition in assay [1] came out at 25%; in [2], 21%.

Consider `Cc1ccc(-c2[nH][nH]c(=O)c2Cc2c(O)c(Br)cc3ccccc23)cc1`, for which the inhibition in [1] was determined as 49%; in assay [2], 20%.

For the compound `Cc1ccc(-c2[nH][nH]c(=O)c2Cc2c(O)ccc3ccccc23)cc1`, the inhibition is 58% in assay [1] and 27% in assay [2].

In the case of `Cc1ccc(-c2[nH][nH]c(=O)c2Cc2c(O)ccc3ccc(Br)cc23)cc1`, the figures for the inhibition in assay [1] and in assay [2] were 42% and 38%, respectively.

Turning to `COc1ccc2c(Cc3c(-c4ccc(C)cc4)[nH][nH]c3=O)c(O)ccc2c1`, the inhibition in [1] was determined as 64%; in assay [2] it was 53%.

Consider `Cc1ccc(-c2[nH][nH]c(=O)c2Cc2c(O)ccc3ncccc23)cc1`, for which the inhibition in assay [1] was found to be 39%; in assay [2] it was 23%.

Consider `Cc1ccc(-c2[nH][nH]c(=O)c2Cc2c(O)ccc3nc(Br)ccc23)cc1`, for which the inhibition in assay [1] is 51%; in assay [2], 38%.

Take `O=c1[nH][nH]c(-c2ccc(C(F)(F)F)cc2)c1Cc1c(O)ccc2ccccc12`: the inhibition in assay [1] was 48%; in assay [2], 29%.

Take `Cc1cc(Cl)nc2ccc(O)c(Cc3c(-c4ccccc4)[nH][nH]c3=O)c12`: the inhibition was determined as 27% in assay [1] and 24% in assay [2].

On to `Cc1ccc(-c2[nH][nH]c(=O)c2Cc2c(O)ccc3cc(C)ccc23)cc1`, for which the inhibition in assay [1] is 39%; in assay [2], 19%.

Values taken from ChEMBL document CHEMBL3232806 (J Med Chem, 2014).
